The subject of assay [1] is Mus musculus. The assay can be described thus: Protection against TNF-induced lethal shock in mouse assessed as reduction in body temperature loss at 3 mg/kg, po pretreated for 15 mins followed by TNF-stimulation measured after 6 hrs relative to control. Type of assay: functional. Also noted: scale not given: the % may be the effect or the level left.
Assay [2] can be described thus: Displacement of (14-(2-{[3-({2-{[4-(cyanomethyl)phenyl]amino}-6-[(5-cyclopropyl-1H-pyrazol-3-yl)-amino]-4-pyrimidinyl}amino)propyl]amino}-2-oxoethyl)-16,16,18,18-tetramethyl-6,7,7a,8a,9,10,16,18-octahydrobenzo[2'',3'']indolizino-[8'',7'':5',6']pyrano[3',2':3,4]pyrido[1,2-a]indol-5-ium-2-sulfonate from rat RIP1 (1 to 377 residues) expressed in baculovirus infected insect cells measured for 50 mins by fluorescence polarization assay. The gist of the method:
(§1)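 Competitive FP binding assay in which test compounds displace a fluorescently labeled ATP-competitive ligand from RIP1.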
(In general: Polarisation of emitted light reports the rotation of a fluorescent probe.)

Assay [3] deals with Mus musculus. Kind of assay: Protection against TNF/zVAD-induced lethal shock in mouse assessed as reduction in body temperature loss at 3 mg/kg, po pretreated for 15 mins followed by TNF/zVAD-stimulation measured after 3 hrs relative to control. It counts as functional. Set-up: scale not given: the % may be the effect or the level left.
The subject of assay [4] is Mus musculus. The assay can be described thus: Protection against TNF-induced lethal shock in mouse assessed as reduction in body temperature loss at 50 mg/kg, po pretreated for 15 mins followed by TNF-stimulation measured after 6 hrs relative to control. It counts as functional. Set-up: scale not given: the % may be the effect or the level left.
Assay [5] can be described thus: Displacement of (14-(2-{[3-({2-{[4-(cyanomethyl)phenyl]amino}-6-[(5-cyclopropyl-1H-pyrazol-3-yl)-amino]-4-pyrimidinyl}amino)propyl]amino}-2-oxoethyl)-16,16,18,18-tetramethyl-6,7,7a,8a,9,10,16,18-octahydrobenzo[2'',3'']indolizino-[8'',7'':5',6']pyrano[3',2':3,4]pyrido[1,2-a]indol-5-ium-2-sulfonate from dog RIP1 (1 to 373 residues) expressed in baculovirus infected insect cells measured for 50 mins by fluorescence polarization assay. Also noted: species or system Canis lupus familiaris. The gist of the method: as §1

The nature of assay [6]: Displacement of (14-(2-{[3-({2-{[4-(cyanomethyl)phenyl]amino}-6-[(5-cyclopropyl-1H-pyrazol-3-yl)-amino]-4-pyrimidinyl}amino)propyl]amino}-2-oxoethyl)-16,16,18,18-tetramethyl-6,7,7a,8a,9,10,16,18-octahydrobenzo[2'',3'']indolizino-[8'',7'':5',6']pyrano[3',2':3,4]pyrido[1,2-a]indol-5-ium-2-sulfonate from mini pig RIP1 (1 to 375 residues) expressed in baculovirus infected insect cells measured for 50 mins by fluorescence polarization assay. Also noted: species or system Sus scrofa. The gist of the method: as §1

The nature of assay [7]: Inhibition of RIP1 in cynomolgus monkey whole blood assessed as reduction in TNFalpha/[…]/zVAD FMK/SMAC mimetic RMT 5265-IL-1beta production after 6 hrs by sandwich ELISA. The following applies: Macaca fascicularis. In outline:
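Heparinized venous cynomolgus whole blood was stimulated with stocks of TNF (200 ng/mL), QVD-OPh or zVAD.fmk (400 μM) and RMT 5265 (20 μM), with stock values as printed. Compound was a 5-fold dilution series, top 5 μM, in RPMI/1% FBS/1% DMSO. Incubation was 6 h at 37 °C, 5% CO2, then PBS dilution and centrifugation. Supernatant IL-1β was read by sandwich ELISA.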
On the technique in general: In an ELISA, binding on a coated surface is turned into a signal by an enzyme label.

Assay [8] concerns Mus musculus. Kind of assay: In vivo inhibition of RIP1 in po dosed mouse model of TNF/zVAD-induced lethal shock assessed as plasma concentration required for reduction in body temperature loss pretreated for 15 mins followed by TNF-stimulation measured after 3 hrs. Type of assay: functional, organism-based.
Assay [9] can be described thus: Displacement of (14-(2-{[3-({2-{[4-(cyanomethyl)phenyl]amino}-6-[(5-cyclopropyl-1H-pyrazol-3-yl)-amino]-4-pyrimidinyl}amino)propyl]amino}-2-oxoethyl)-16,16,18,18-tetramethyl-6,7,7a,8a,9,10,16,18-octahydrobenzo[2'',3'']indolizino-[8'',7'':5',6']pyrano[3',2':3,4]pyrido[1,2-a]indol-5-ium-2-sulfonate from rabbit RIP1 (1 to 371 residues) expressed in baculovirus infected insect cells measured for 50 mins by fluorescence polarization assay. Set-up: species or system Oryctolagus cuniculus. The gist of the method:
as §1

The subject of assay [10] is Mus musculus. The assay can be described thus: Protection against TNF-induced lethal shock in mouse assessed as reduction in body temperature loss at 10 mg/kg, po pretreated for 15 mins followed by TNF-stimulation measured after 6 hrs relative to control. It counts as functional. Also noted: scale not given: the % may be the effect or the level left.
Assay [11] relates to Mus musculus. The assay can be described thus: In vivo inhibition of RIP1 in po dosed mouse model of TNF-induced lethal shock assessed as plasma concentration required for reduction in body temperature loss pretreated for 15 mins followed by TNF-stimulation measured after 6 hrs. It counts as functional, organism-based.
Assay [12] deals with T1, Receptor-interacting serine/threonine-protein kinase 1 (Homo sapiens) (UniProt Q13546).
T1 sequence (whole entry): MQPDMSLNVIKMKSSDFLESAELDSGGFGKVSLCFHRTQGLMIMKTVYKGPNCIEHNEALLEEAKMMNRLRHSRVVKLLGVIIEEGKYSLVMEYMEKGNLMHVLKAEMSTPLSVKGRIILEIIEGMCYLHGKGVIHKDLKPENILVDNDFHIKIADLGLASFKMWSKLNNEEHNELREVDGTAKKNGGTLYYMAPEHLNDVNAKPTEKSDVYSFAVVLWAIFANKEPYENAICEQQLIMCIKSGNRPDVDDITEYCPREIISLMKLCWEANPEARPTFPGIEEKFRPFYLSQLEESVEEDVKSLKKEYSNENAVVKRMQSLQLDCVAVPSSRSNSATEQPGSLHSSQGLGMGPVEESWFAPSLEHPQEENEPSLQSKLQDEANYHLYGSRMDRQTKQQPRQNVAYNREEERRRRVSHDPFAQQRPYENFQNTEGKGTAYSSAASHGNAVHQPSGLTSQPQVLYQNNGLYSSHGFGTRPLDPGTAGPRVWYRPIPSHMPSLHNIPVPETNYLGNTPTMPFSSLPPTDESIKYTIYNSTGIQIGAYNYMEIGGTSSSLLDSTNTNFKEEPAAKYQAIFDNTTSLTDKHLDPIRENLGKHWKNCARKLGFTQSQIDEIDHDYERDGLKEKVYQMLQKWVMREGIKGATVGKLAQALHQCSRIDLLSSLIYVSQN

The test system of assay [13] is Mus musculus. The assay can be described thus: Protection against TNF/zVAD-induced lethal shock in mouse assessed as reduction in body temperature loss at 50 mg/kg, po pretreated for 15 mins followed by TNF/zVAD-stimulation measured after 3 hrs relative to control. Type of assay: functional. Set-up: scale not given: the % may be the effect or the level left.
Assay [14] can be described thus: Displacement of (14-(2-{[3-({2-{[4-(cyanomethyl)phenyl]amino}-6-[(5-cyclopropyl-1H-pyrazol-3-yl)-amino]-4-pyrimidinyl}amino)propyl]amino}-2-oxoethyl)-16,16,18,18-tetramethyl-6,7,7a,8a,9,10,16,18-octahydrobenzo[2'',3'']indolizino-[8'',7'':5',6']pyrano[3',2':3,4]pyrido[1,2-a]indol-5-ium-2-sulfonate from monkey RIP1 (1 to 379 residues) expressed in baculovirus infected insect cells measured for 50 mins by fluorescence polarization assay. Also noted: species or system Macaca mulatta. In outline:
as §1

Assay [15] concerns Mus musculus. Kind of assay: Protection against TNF/zVAD-induced lethal shock in mouse assessed as reduction in body temperature loss at 10 mg/kg, po pretreated for 15 mins followed by TNF/zVAD-stimulation measured after 3 hrs relative to control. Type of assay: functional. Also noted: scale not given: the % may be the effect or the level left.

Molecules are shown by their SMILES. A value given as a limit tells only on which side of the number the result lay.

Regarding `CN1C(=O)[C@@H](NC(=O)c2n[nH]c(Cc3ccccc3)n2)COc2ccccc21` [GSK2982772], the Activity with Mus musculus [1] was determined as 68%; in the assay on Mus musculus [3], 13%; in the assay with Mus musculus [4] it was 87%; in the assay with Mus musculus [10], 80%; in the assay with Mus musculus [13], 93%; with Mus musculus [15], 63%. Besides, the IC50 is 2 µM in assay [2]; 5 µM in [5]; > 10 µM in assay [6]; 0.004 µM in assay [7]; 3.2 µM with Mus musculus [8]; 0.79 µM in [9]. The IC50 with Mus musculus [11] worked out at 1 µM; in [14] it was 0.02 µM. Besides, the T1/2 in [12] is 1.87 h.

The IC50 is the concentration needed to halve the response being measured.

The values above are taken from ChEMBL document CHEMBL3997808 (J Med Chem, 2017).
